Measurements published in ChEMBL document CHEMBL3120060, “Synthesis, in vitro anticancer evaluation and in silico studies of novel imidazo[2,1-b]thiazole derivatives bearing pyrazole moieties” (2014).

Legend:
Type in all cases: functional
KM12 = assay: Cytotoxicity against human KM12 cells assessed as cell growth at 10 uM after 48 hrs by SRB assay; settings: KM12, 48 h, read-out: Activity
Summary of the method: (§1)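 NCI-60 single-dose screen. Cell lines grown in RPMI 1640 with 5% FBS and 2 mM L-glutamine, plated at 5000–40,000 cells/well according to doubling time, then preincubated 24 h at 37 °C in 5% CO2. Compounds dissolved in DMSO, tested at 10^-5 M for 48 h. Adherent cells fixed with cold TCA (10% final) and stained with 0.4% SRB in 1% acetic acid. Growth expressed as percent of untreated control.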

SF-295 = assay: Cytotoxicity against human SF295 cells assessed as cell growth at 10 uM after 48 hrs by SRB assay; settings: SF-295, 48 h, read-out: Activity; summary of the method: as §1
Malme-3M = assay: Cytotoxicity against human MALME-3M cells assessed as cell growth at 10 uM after 48 hrs by SRB assay; settings: read-out: Activity; summary of the method: as §1
[1] = Cytotoxicity against human OVCAR4 cells assessed as cell growth at 10 uM after 48 hrs by SRB assay; settings: OVCAR-4, 48 h, read-out: Activity; summary of the method: as §1
SF-268 = assay: Cytotoxicity against human SF268 cells assessed as cell growth at 10 uM after 48 hrs by SRB assay; settings: SF-268, 48 h, read-out: Activity; summary of the method: as §1
T47D = assay: Cytotoxicity against human T47D cells assessed as cell growth at 10 uM after 48 hrs by SRB assay; settings: read-out: Activity
Summary of the method: (§2)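 NCI-60 single-dose screen at 10^-5 M. Adherent lines are grown in RPMI 1640 with 5% FBS and 2 mM L-glutamine, seeded at 5000–40,000 cells/well by doubling time, and preincubated 24 h at 37 °C in 5% CO2. Drug is added from DMSO stock diluted in medium, then 48 h. Cells are fixed in cold TCA (final 10%) for 60 min and stained with 0.4% SRB in 1% acetic acid. Growth is expressed as % of untreated control using time-zero plates.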

MDA-MB-231 = assay: Cytotoxicity against human MDA-MB-231 cells assessed as cell growth at 10 uM after 48 hrs by SRB assay; settings: MDA-MB-231, 48 h, read-out: Activity; summary of the method: as §1
SK-OV-3 = assay: Cytotoxicity against human SKOV3 cells assessed as cell growth at 10 uM after 48 hrs by SRB assay; settings: SK-OV-3, 48 h, read-out: Activity; summary of the method: as §1
TK-10 = assay: Cytotoxicity against human TK10 cells assessed as cell growth at 10 uM after 48 hrs by SRB assay; settings: TK-10, 48 h, read-out: Activity; summary of the method: as §2
A549 = assay: Cytotoxicity against human A549 cells assessed as cell growth at 10 uM after 48 hrs by SRB assay; settings: A549, 48 h, read-out: Activity; summary of the method: as §1
[2] = Cytotoxicity against human UACC257 cells assessed as cell growth at 10 uM after 48 hrs by SRB assay; settings: UACC-257, 48 h, read-out: Activity; summary of the method: as §2
SNB-19 = assay: Cytotoxicity against human SNB19 cells assessed as cell growth at 10 uM after 48 hrs by SRB assay; settings: SNB-19, 48 h, read-out: Activity; summary of the method: as §1
HCC 2998 = assay: Cytotoxicity against human HCC2998 cells assessed as cell growth at 10 uM after 48 hrs by SRB assay; settings: HCC 2998, 48 h, read-out: Activity; summary of the method: as §1
[3] = Cytotoxicity against human UO31 cells assessed as cell growth at 10 uM after 48 hrs by SRB assay; settings: UO-31, 48 h, read-out: Activity; summary of the method: as §2
BT-549 = assay: Cytotoxicity against human BT549 cells assessed as cell growth at 10 uM after 48 hrs by SRB assay; settings: BT-549, 48 h, read-out: Activity; summary of the method: as §1
HT-29 = assay: Cytotoxicity against human HT-29 cells assessed as cell growth at 10 uM after 48 hrs by SRB assay; settings: HT-29, 48 h, read-out: Activity; summary of the method: as §1
HCT-116 = assay: Cytotoxicity against human HCT116 cells assessed as cell growth at 10 uM after 48 hrs by SRB assay; settings: HCT-116, 48 h, read-out: Activity; summary of the method: as §1
MOLT-4 = assay: Cytotoxicity against human MOLT4 cells assessed as cell growth at 10 uM after 48 hrs by SRB assay; settings: MOLT-4, 48 h, read-out: Activity; summary of the method: as §1
U-251 = assay: Cytotoxicity against human U251 cells assessed as cell growth at 10 uM after 48 hrs by SRB assay; settings: U-251, 48 h, read-out: Activity; summary of the method: as §2
PC-3 = assay: Cytotoxicity against human PC3 cells assessed as cell growth at 10 uM after 48 hrs by SRB assay; settings: PC-3, 48 h, read-out: Activity; summary of the method: as §1
A498 = assay: Cytotoxicity against human A498 cells assessed as cell growth at 10 uM after 48 hrs by SRB assay; settings: A498, 48 h, read-out: Activity; summary of the method: as §1
K562 = assay: Cytotoxicity against human K562 cells assessed as cell growth at 10 uM after 48 hrs by SRB assay; settings: K562, 48 h, read-out: Activity; summary of the method: as §1
SR = assay: Cytotoxicity against human SR cells assessed as cell growth at 10 uM after 48 hrs by SRB assay; settings: read-out: Activity
Summary of the method: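 Leukemia line, NCI-60 single-dose screen at 10^-5 M. Cells are grown in RPMI 1640 with 5% FBS and 2 mM L-glutamine, plated by doubling time, and preincubated 24 h at 37 °C with 5% CO2. After 48 h drug exposure, settled cells are fixed with 80% TCA (final 16%) and stained with SRB. Percent growth is calculated against untreated control and time-zero plates.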

NCI-H522 = assay: Cytotoxicity against human NCI-H522 cells assessed as cell growth at 10 uM after 48 hrs by SRB assay; settings: NCI-H522, 48 h, read-out: Activity; summary of the method: as §1
786-0 = assay: Cytotoxicity against human 786-0 cells assessed as cell growth at 10 uM after 48 hrs by SRB assay; settings: 786-0, 48 h, read-out: Activity; summary of the method: as §1
SK-MEL-5 = assay: Cytotoxicity against human SK-MEL-5 cells assessed as cell growth at 10 uM after 48 hrs by SRB assay; settings: SK-MEL-5, 48 h, read-out: Activity; summary of the method: as §1
CCRF-CEM = assay: Cytotoxicity against human CCRF-CEM cells assessed as cell growth at 10 uM after 48 hrs by SRB assay; settings: read-out: Activity; summary of the method: as §1
LOX IMVI = assay: Cytotoxicity against human LOXIMVI cells assessed as cell growth at 10 uM after 48 hrs by SRB assay; settings: read-out: Activity; summary of the method: as §1
NCI-H23 = assay: Cytotoxicity against human NCI-H23 cells assessed as cell growth at 10 uM after 48 hrs by SRB assay; settings: NCI-H23, 48 h, read-out: Activity; summary of the method: as §1
[4] = Cytotoxicity against human OVCAR5 cells assessed as cell growth at 10 uM after 48 hrs by SRB assay; settings: OVCAR-5, 48 h, read-out: Activity; summary of the method: as §1
COLO 205 = assay: Cytotoxicity against human COLO205 cells assessed as cell growth at 10 uM after 48 hrs by SRB assay; settings: COLO 205, 48 h, read-out: Activity; summary of the method: as §1

SMILES	growth at 10 µM (KM12) [%]	growth at 10 µM (Malme-3M) [%]	growth at 10 µM [1] [%]	growth at 10 µM (SF-268) [%]	growth at 10 µM (T47D) [%]	growth at 10 µM (MDA-MB-231) [%]	growth at 10 µM (SK-OV-3) [%]	growth at 10 µM (TK-10) [%]	growth at 10 µM (A549) [%]	growth at 10 µM [2] [%]	growth at 10 µM (SNB-19) [%]	growth at 10 µM (HCC 2998) [%]	growth at 10 µM [3] [%]	growth at 10 µM (BT-549) [%]	growth at 10 µM (HT-29) [%]	growth at 10 µM (HCT-116) [%]	growth at 10 µM (MOLT-4) [%]	growth at 10 µM (U-251) [%]	growth at 10 µM (PC-3) [%]	growth at 10 µM (A498) [%]	other results
Cc1cc(C)n(-c2cn3c(-c4ccc(Cl)cc4)csc3n2)n1	99.9	93.1	81.9	102	80.7	86.4	93.4	128	85.8	104	92.8	102	89.6	113	87	89.8	81.3	87.8	79.1	85.7	growth at 10 µM (SF-295): 82.5%; growth at 10 µM (K562): 83.1%; growth at 10 µM (SR): 65.8%; growth at 10 µM (NCI-H522): 75.3%; growth at 10 µM (786-0): 102%; growth at 10 µM (SK-MEL-5): 85.5%; growth at 10 µM (CCRF-CEM): 87.8%; growth at 10 µM (LOX IMVI): 91.9%; growth at 10 µM (NCI-H23): 91%; growth at 10 µM [4]: 109%; growth at 10 µM (COLO 205): 100%
CC1=NN(c2cn3c(-c4ccccc4)csc3n2)C(=O)C1	102	107	98	99.3	89.4	89.9	88.9	125	101	102	90.8	97.3	59	89.7	106	96.5	84.4	90.7	77.6	96.6	growth at 10 µM (SF-295): 69.4%; growth at 10 µM (K562): 83.4%; growth at 10 µM (SR): 84.5%; growth at 10 µM (NCI-H522): 89.2%; growth at 10 µM (786-0): 96.6%; growth at 10 µM (SK-MEL-5): 102%; growth at 10 µM (CCRF-CEM): 95.9%; growth at 10 µM (LOX IMVI): 90.8%; growth at 10 µM (NCI-H23): 91.6%; growth at 10 µM [4]: 96.7%; growth at 10 µM (COLO 205): 102%
CC1=NN(c2cn3c(-c4ccc(C)cc4)csc3n2)C(=O)C1	104	107	99.9	111	80.6	79	95.5	135	98.3	100	100	103	71.6	111	118	94.4	78.9	94.1	75.3	99.2	growth at 10 µM (K562): 80.5%; growth at 10 µM (SR): 73.3%; growth at 10 µM (NCI-H522): 88.9%; growth at 10 µM (786-0): 101%; growth at 10 µM (SK-MEL-5): 90%; growth at 10 µM (CCRF-CEM): 94%; growth at 10 µM (LOX IMVI): 93%; growth at 10 µM (NCI-H23): 95.5%; growth at 10 µM [4]: 124%; growth at 10 µM (COLO 205): 106%
O=C1CC(=O)N(c2cn3c(-c4ccc(Cl)cc4)csc3n2)N1	106	97.1	87.4	105	87.3	107	103	95	88.9	103	90.2	102	111	95.3	91.3	93.2	79	91.9	90	75.2	growth at 10 µM (SF-295): 84.4%; growth at 10 µM (K562): 88.1%; growth at 10 µM (SR): 74%; growth at 10 µM (NCI-H522): 74.1%; growth at 10 µM (786-0): 96.4%; growth at 10 µM (SK-MEL-5): 99.7%; growth at 10 µM (CCRF-CEM): 89.5%; growth at 10 µM (LOX IMVI): 96.5%; growth at 10 µM (NCI-H23): 97.8%; growth at 10 µM [4]: 115%; growth at 10 µM (COLO 205): 101%
O=C1CC(=O)N(c2cn3c(-c4ccccc4)csc3n2)N1	101	141	81.2	99.5	82.7	85.7	86.8	131	92.9	97.6	91	103	59.6	97.6	104	95.5	101	84.2	76.4	78.4	growth at 10 µM (K562): 94.2%; growth at 10 µM (SR): 83%; growth at 10 µM (NCI-H522): 74.9%; growth at 10 µM (786-0): 104%; growth at 10 µM (SK-MEL-5): 89.6%; growth at 10 µM (CCRF-CEM): 98.7%; growth at 10 µM (LOX IMVI): 86.9%; growth at 10 µM (NCI-H23): 91.5%; growth at 10 µM [4]: 104%; growth at 10 µM (COLO 205): 100%
O=C1CN2C(c3ccccc3)=CSC2=N1	111	102	97.7	110	84.4	96.7	89.5	125	98.3	103	99.7	97.8	61.3	112	109	97.6	95.4	93.9	82.4	111	growth at 10 µM (K562): 88.8%; growth at 10 µM (SR): 86%; growth at 10 µM (NCI-H522): 94.3%; growth at 10 µM (786-0): 104%; growth at 10 µM (SK-MEL-5): 99.8%; growth at 10 µM (CCRF-CEM): 96.3%; growth at 10 µM (LOX IMVI): 89.4%; growth at 10 µM (NCI-H23): 94.9%; growth at 10 µM [4]: 113%; growth at 10 µM (COLO 205): 102%
